We go through 15 compounds from PubChem BioAssay.

Active and inactive are the calls of the source.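 How the source made its calls, unless noted: active means viability loss from added drug above about 55%, and viability with drug at most 40%, in both replicates (limit read from the data, passing the limit was not always enough); inconclusive means both conditions met in only one replicate; inactive means neither replicate meets both conditions.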

The nature of experiment [1]: reducers of endogenous Her2 protein level, primary screen, SKBR3 breast tumor cells, AlphaScreen, ATP viability (AID 461;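 active means Her2 level under about 52% in both replicate screens, with viability over 70% of control, limit read from the data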;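 on Her2 level: lower value means less Her2 protein in the cells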;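 on viability: percent of carrier control wells set as 100% viability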). To be noted: 18-24 h, measured here: SKBR3 viability, ATP luminescence, at 10 µM.
In experiment [2] the target is Receptor tyrosine-protein kinase erbB-2 (Homo sapiens) (UniProt P04626). The description is as above. The settings on record: 18-24 h, at 10 µM, stronger effect = lower value.
Experiment [3] is described as follows: SK-BR-3 cell growth inhibitors, pilot screen, 24 h, human (AID 572;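 active means viability at or below 10% of carrier control in both of two separate runs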;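 further: compound exposure lasted between 18 and 24 h rather than exactly 24 h; 100% = carrier-treated control wells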). To be noted: SK-BR-3 viability, CellTiter-Glo luminescence, at 10 µM, stronger effect = lower value.
A short description of experiment [4]: HUVEC growth inhibition – cell-based, human, primary screen (AID 575;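 active means viability at or below 30% in both replicate assays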;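 further: 100% = median of untreated cell wells with 0.1% DMSO on each plate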). To be noted: HUVEC proliferation, CellTiter-Glo luminescence, 72 h; at 10 µM; stronger effect = lower value. In short, it runs like this:
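System – primary HUVEC, no more than 12 passages · Medium – Low-serum (2% FBS) EBM, supplemented · Times – 72 h exposure, 37 °C, 5% CO2, 30 min RT equilibration · Measured by – luminescent ATP assay · Read-out – % viability relative to median vehicle-well signal on each plate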

A short description of experiment [5]: growth inhibitors of H69AR lung tumor, primary screen, human, duplicate replicates (AID 580;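 active means viability at or under a set limit in both replicates, limit being median viability minus 3 SD, cut at about 48% in these data, passing the limit was not always enough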;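 further: 100% = mean luminescence of untreated wells and 0% = no signal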). To be noted: H69AR lung tumor cells viability, ATP luminescence, 72 h; at 10 µM; stronger effect = lower value.
A short description of experiment [6]: reversal of MRP1-mediated doxorubicin resistance, pilot screen, H69AR cells, doxorubicin co-treatment (AID 601). To be noted: CellTiter-Glo, 72 h, at 10 µM; for differential viability (reversal): stronger effect = higher value.
A short description of experiment [7]: 384-well plate pilot, post-Golgi transport modulator project, inhibition of yeast transport mutant growth (AID 636; in the data active means inhibition above about 31%). The settings on record: absorbance 615 nm, about 18 h, stronger effect = higher value.
The nature of experiment [8]: growth suppression of yeast trafficking mutant, preliminary HTS, modulators of trafficking downstream of Golgi apparatus project, 1536-format plate, OD 615 nm (AID 637; in the data active means inhibition above about 30%). To be noted: yeast transport mutant growth, absorbance 615 nm, 18 h; stronger effect = higher value.
Setting [9] is: H69AR cells + 2 uM doxorubicin, measured here: viability with 2 uM doxorubicin, stronger effect = lower value.
Setting [10] is: H69AR cells, compound alone cytotoxicity.

Sequence of Receptor tyrosine-protein kinase erbB-2 (Homo sapiens) (P04626 whole entry, looked up): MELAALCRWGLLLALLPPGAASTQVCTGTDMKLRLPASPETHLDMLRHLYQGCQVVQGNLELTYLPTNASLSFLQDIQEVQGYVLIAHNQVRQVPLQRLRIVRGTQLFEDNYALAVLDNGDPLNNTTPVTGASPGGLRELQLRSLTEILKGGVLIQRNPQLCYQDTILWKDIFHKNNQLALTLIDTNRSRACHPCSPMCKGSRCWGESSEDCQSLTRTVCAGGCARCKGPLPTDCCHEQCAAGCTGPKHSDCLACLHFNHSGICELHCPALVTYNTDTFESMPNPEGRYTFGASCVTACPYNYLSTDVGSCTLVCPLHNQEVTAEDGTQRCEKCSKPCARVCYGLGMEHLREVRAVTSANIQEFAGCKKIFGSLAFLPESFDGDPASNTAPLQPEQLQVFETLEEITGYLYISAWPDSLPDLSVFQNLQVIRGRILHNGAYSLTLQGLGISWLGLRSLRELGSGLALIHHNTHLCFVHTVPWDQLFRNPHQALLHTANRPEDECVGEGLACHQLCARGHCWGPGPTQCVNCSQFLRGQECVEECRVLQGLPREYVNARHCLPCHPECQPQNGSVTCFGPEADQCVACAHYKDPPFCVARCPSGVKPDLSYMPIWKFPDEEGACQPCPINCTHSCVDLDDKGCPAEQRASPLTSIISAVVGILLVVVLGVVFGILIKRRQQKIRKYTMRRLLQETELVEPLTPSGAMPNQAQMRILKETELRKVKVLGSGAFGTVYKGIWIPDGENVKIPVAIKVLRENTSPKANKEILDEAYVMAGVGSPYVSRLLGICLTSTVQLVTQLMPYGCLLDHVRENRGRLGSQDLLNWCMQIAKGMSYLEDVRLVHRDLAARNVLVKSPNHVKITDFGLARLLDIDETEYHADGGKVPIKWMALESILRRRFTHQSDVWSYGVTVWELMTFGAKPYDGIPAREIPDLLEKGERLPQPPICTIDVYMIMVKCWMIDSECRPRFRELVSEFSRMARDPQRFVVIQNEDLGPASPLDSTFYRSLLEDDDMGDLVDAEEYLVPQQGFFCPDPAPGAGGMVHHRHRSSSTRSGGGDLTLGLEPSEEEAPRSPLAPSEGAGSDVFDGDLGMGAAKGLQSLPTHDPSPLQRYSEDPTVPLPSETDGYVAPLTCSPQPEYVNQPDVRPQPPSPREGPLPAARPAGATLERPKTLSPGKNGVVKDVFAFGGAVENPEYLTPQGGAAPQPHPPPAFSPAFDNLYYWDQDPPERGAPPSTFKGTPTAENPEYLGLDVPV

As to `CCOc1ccccc1NC(=O)C1CCCN(C(=O)NCc2ccccc2)C1` (stereo not given), the viability in experiment [1] was 102%; in experiment [3], 102% (inactive); in experiment [4], 96.8% (inactive); in experiment [5], 100% (inactive); in experiment [6] (setting [9]), 96.6%; in experiment [6] (setting [10]), 100%. Moreover, the Her2 level in experiment [2] was 89.5% (inactive). The differential viability (reversal) in experiment [6] (H69AR cells + 2 uM doxorubicin) was 3.45% (inactive). Moreover, the results for the inhibition in experiment [7] and in experiment [8] were -2.13% (inactive) and 4.26% (inactive), respectively.

`CCN(CC)S(=O)(=O)c1ccc(C(=O)Oc2ccc3c(c2)OCO3)cc1`: the viability in experiment [1] was 101%; in experiment [3], 101% (inactive); in experiment [4], 86.6% (inactive); in experiment [5], 90.5% (inactive); in experiment [6] (setting [9]), 86.1%; in experiment [6] (setting [10]), 90.5%. Also, in experiment [2], the Her2 level is 84% (inactive). In addition, in experiment [6] (H69AR cells + 2 uM doxorubicin), the differential viability (reversal) was 4.36% (inactive). In addition, the inhibition in experiment [7] was -5.53% (inactive); in experiment [8], -4.13% (inactive).

With `Cc1c(C(=O)N2CCCC2)sc(NC(=O)c2cccs2)c1C#N`, the viability was 106% in experiment [1]; 106% (inactive) in experiment [3]; 98.1% (inactive) in experiment [4]; 89.9% (inactive) in experiment [5]; 90.2% in experiment [6] (setting [9]); 89.9% in experiment [6] (setting [10]). Further, the Her2 level in experiment [2] was 91.5% (inactive). The differential viability (reversal) in experiment [6] (H69AR cells + 2 uM doxorubicin) was -0.35% (inactive). Also, the inhibition was -3.6% (inactive) in experiment [7] and -5.81% (inactive) in experiment [8].

In the case of `COc1ccccc1N1CCN(C(=O)c2ccc(CS(=O)(=O)c3ccccc3OC)o2)CC1`, the viability is 90.5% in experiment [1]; 90.5% (inactive) in experiment [3]; 85.1% (inactive) in experiment [4]; 76.2% (inactive) in experiment [5]; 88.1% in experiment [6] (setting [9]); 76.2% in experiment [6] (setting [10]). The Her2 level in experiment [2] was 104% (inactive). Besides, in experiment [6] (H69AR cells + 2 uM doxorubicin), the differential viability (reversal) was -11.9% (inactive). Besides, the values for the inhibition in experiment [7] and in experiment [8] were -5.39% (inactive) and -0.32% (inactive), respectively.

With `CCN(CC(=O)Nc1ccc(S(N)(=O)=O)cc1)S(=O)(=O)c1cc(C)ccc1OC`, the viability in experiment [1] is 76.5%; in experiment [3], 76.5% (inactive); in experiment [4] it was 109% (inactive); in experiment [5] it was 114% (inactive); in experiment [6] (setting [9]) it was 99.2%; in experiment [6] (setting [10]), 114%. Also, in experiment [2], the Her2 level is 105% (inactive). In experiment [6] (H69AR cells + 2 uM doxorubicin), the differential viability (reversal) was 14.4% (inactive). The inhibition in experiment [7] is -3.55% (inactive); in experiment [8], -1.67% (inactive).

Regarding `COc1ccc(Cl)cc1S(=O)(=O)n1cnc2ccccc21`, the viability in experiment [1] is 99%; in experiment [3], 99% (inactive); in experiment [4], 59.1% (inactive); in experiment [5] it was 33.7% (active); in experiment [6] (setting [9]) it was 83.5%; in experiment [6] (setting [10]) it was 33.7%. Moreover, the Her2 level in experiment [2] was 106% (inactive). The differential viability (reversal) in experiment [6] (H69AR cells + 2 uM doxorubicin) is -49.8% (inactive). The inhibition in experiment [7] was -4.59% (inactive); in experiment [8] it was -2.3% (inactive).

On to `CC(=O)NS(=O)(=O)c1ccc(NC(=O)c2ccccc2F)cc1`, for which the viability in experiment [1] is 72%; in experiment [3], 72% (inactive); in experiment [4] it was 87.3% (inactive); in experiment [5], 99.4% (inactive); in experiment [6] (setting [9]), 95.5%; in experiment [6] (setting [10]) it was 99.4%. Further, the Her2 level in experiment [2] was 95% (inactive). The differential viability (reversal) in experiment [6] (H69AR cells + 2 uM doxorubicin) is 3.83% (inactive). For the same compound, the inhibition was 0% (inactive) in experiment [7] and 2.33% (inactive) in experiment [8].

In the case of `CCCCNS(=O)(=O)c1ccc(OC)c2ncccc12`, the viability in experiment [1] was 102%; in experiment [3], 102% (inactive); in experiment [4] it was 102% (inactive); in experiment [5] it was 90% (inactive); in experiment [6] (setting [9]), 89.7%; in experiment [6] (setting [10]), 90%. Besides, in experiment [2], the Her2 level is 108% (inactive). Moreover, the differential viability (reversal) in experiment [6] (H69AR cells + 2 uM doxorubicin) is 0.295% (inactive). The inhibition in experiment [7] is -4.32% (inactive); in experiment [8] it was -3.33% (inactive).

As for `COc1ccc(C)cc1NCc1cccc(OC)c1OC`, the viability in experiment [1] was 75.5%; in experiment [3], 75.5% (inactive); in experiment [4], 87.2% (inactive); in experiment [5], 102% (inactive); in experiment [6] (setting [9]), 109%; in experiment [6] (setting [10]) it was 102%. The Her2 level in experiment [2] was 90.5% (inactive). Also, the differential viability (reversal) in experiment [6] (H69AR cells + 2 uM doxorubicin) is -6.87% (inactive). The inhibition was -5.41% (inactive) in experiment [7] and -6.39% (inactive) in experiment [8].

Take `Cc1ccc(CNC(=O)C2CCN(S(=O)(=O)c3c(C)noc3C)CC2)cc1`: the viability is 100% in experiment [1]; 100% (inactive) in experiment [3]; 106% (inactive) in experiment [4]; 104% (inactive) in experiment [5]; 97.4% in experiment [6] (setting [9]); 104% in experiment [6] (setting [10]). Moreover, the Her2 level in experiment [2] is 102% (inactive). Besides, the differential viability (reversal) in experiment [6] (H69AR cells + 2 uM doxorubicin) was 6.84% (inactive). Further, the inhibition in experiment [7] was -0.53% (inactive); in experiment [8] it was -4.44% (inactive).

With `CCN(CC)CCOC(=O)c1c(C)oc2ccc(O)cc12`, the viability in experiment [1] was 102%; in experiment [3] it was 102% (inactive); in experiment [4] it was 89.7% (inactive); in experiment [5], 95% (inactive); in experiment [6] (setting [9]) it was 91.1%; in experiment [6] (setting [10]), 95%. For the same compound, in experiment [2], the Her2 level was 109% (inactive). Besides, in experiment [6] (H69AR cells + 2 uM doxorubicin), the differential viability (reversal) was 3.9% (inactive). In addition, the values for the inhibition in experiment [7] and in experiment [8] were -0.53% (inactive) and -6.94% (inactive), respectively.

`Cn1c(=O)[nH]c2cc3ccccc3cc21`: the viability was 118% in experiment [1]; 118% (inactive) in experiment [3]; 26.6% (active) in experiment [4]; 95.6% (inactive) in experiment [5]; 79.1% in experiment [6] (setting [9]); 95.6% in experiment [6] (setting [10]). Moreover, the Her2 level in experiment [2] is 94% (inactive). Also, the differential viability (reversal) in experiment [6] (H69AR cells + 2 uM doxorubicin) was 16.5% (inactive). The inhibition in experiment [7] was -6.05% (inactive); in experiment [8], -0.73% (inactive).

As for `O=C(c1ccc2c(c1)OCCO2)C1CCN(C(=O)c2ccc(F)cc2)CC1`, the viability is 102% in experiment [1]; 102% (inactive) in experiment [3]; 93.7% (inactive) in experiment [4]; 83.8% (inactive) in experiment [5]; 99.9% in experiment [6] (setting [9]); 83.8% in experiment [6] (setting [10]). In addition, the Her2 level in experiment [2] is 111% (inactive). The differential viability (reversal) in experiment [6] (H69AR cells + 2 uM doxorubicin) was -16.2% (inactive). For the same compound, the inhibition in experiment [7] is -6.35% (inactive); in experiment [8], -3.11% (inactive).

`O=C(COc1nnnc2ccccc12)N1CCCc2ccccc21`: the viability in experiment [1] is 97%; in experiment [3], 97% (inactive); in experiment [4] it was 98.2% (inactive); in experiment [5] it was 98.3% (inactive); in experiment [6] (setting [9]) it was 97.9%; in experiment [6] (setting [10]) it was 98.3%. In experiment [2], the Her2 level was 87% (inactive). The differential viability (reversal) in experiment [6] (H69AR cells + 2 uM doxorubicin) was 0.405% (inactive). Moreover, the inhibition is -4.8% (inactive) in experiment [7] and 6.07% (inactive) in experiment [8].

For the compound `C=CCn1c(SCC(=O)O)nnc1-c1cccc(Cl)c1`, the viability in experiment [1] was 116%; in experiment [3], 116% (inactive); in experiment [4], 103% (inactive); in experiment [5], 109% (inactive); in experiment [6] (setting [9]), 96.3%; in experiment [6] (setting [10]), 109%. Further, the Her2 level in experiment [2] is 107% (inactive). Also, the differential viability (reversal) in experiment [6] (H69AR cells + 2 uM doxorubicin) was 12.6% (inactive). The inhibition in experiment [7] is -5.19% (inactive); in experiment [8] it was -3.67% (inactive).
